Here are results for 12 compounds from ChEMBL document CHEMBL1123346, “Pyrimidinones. 3. N-substituted 6-phenylpyrimidinones and pyrimidinediones with diuretic/hypotensive and antiinflammatory activity” (J Med Chem, 1986).

Data set [1] deals with Rattus norvegicus. As to the kind of experiment: Compound was tested for urinary volume excretion in conscious rat at the dose of 1.0 mg/kg expressed as urinary excretion in treated rats/urinary excretion in control rats. It counts as ADME, organism-based, Urine. Further details: dose 1 mg/kg. Conditions: in vivo. The essentials:
(§1)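 Male rats (~160 g) fasted 24 h, water withheld 1.5 h; oral gavage of compound (0.3-100 mg/kg) in 25 mL/kg saline with 0.5% carboxymethylcellulose; 5 h urine collection in metabolism cages. Urine volume, Na+ and K+ (flame photometry) expressed as treated/control excretion ratio.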

For data set [2], the system named is Rattus norvegicus. The data set can be described thus: Compound was tested for urinary volume excretion in conscious rat at the dose of 10 mg/kg expressed as urinary excretion in treated rats/urinary excretion in control rats. The data set is classed as ADME, organism-based, Urine. On the set-up: dose 10 mg/kg. Conditions: in vivo. The essentials:
as §1

The test system of data set [3] is Rattus norvegicus. As to the kind of experiment: Blood pressure change in rats after oral administration of 50 mg/kg dose after 24 hours. The data set is classed as functional. Summed up:
(§2)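 Restrained female Sprague–Dawley rats with indwelling aortic cannulas exteriorized at the nape; direct arterial pressure via transducer, mean pressure by electrical integration of phasic pressure. Readings before and 4 and 24 h after oral dosing (carboxymethylcellulose suspension, 10 mL/kg). Value is change in mean arterial pressure, averaged over two animals.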

Data set [4] can be described thus: Potassium salt excretion in conscious rat at the dose of 0.3 mg/kg expressed as urinary excretion in treated rats/urinary excretion in control rats. It counts as ADME, organism-based, Urine. Further details: dose 0.3 mg/kg. Conditions: in vivo. The essentials:
as §1

A short description of data set [5]: Sodium salt excretion in conscious rat at the dose of 30 mg/kg expressed as urinary excretion in treated rats/urinary excretion in control rats. The data set is classed as ADME, organism-based, Urine. Further details: dose 30 mg/kg. Conditions: in vivo. Summed up: as §1
A short description of data set [6]: Sodium salt excretion in conscious rat at the dose of 100 mg/kg expressed as urinary excretion in treated rats/urinary excretion in control rats. The data set is classed as ADME, organism-based, Urine. Further details: dose 100 mg/kg. Conditions: in vivo. The essentials: as §1
Data set [7] in a line: Potassium salt excretion in conscious rat at the dose of 3.0 mg/kg expressed as urinary excretion in treated rats/urinary excretion in control rats. The data set is classed as ADME, organism-based, Urine. Conditions: in vivo. Further details: dose 3 mg/kg. The essentials: as §1
Data set [8] in a line: Sodium salt excretion in conscious rat at the dose of 3.0 mg/kg expressed as urinary excretion in treated rats/urinary excretion in control rats. Conditions: in vivo. The data set is classed as ADME, organism-based, Urine. Further details: dose 3 mg/kg. The essentials: as §1
Data set [9] can be described thus: Sodium salt excretion in conscious rat at the dose of 1.0 mg/kg expressed as urinary excretion in treated rats/urinary excretion in control rats. The data set is classed as ADME, organism-based, Urine. On the set-up: dose 1 mg/kg. Conditions: in vivo. The essentials: as §1
Data set [10] in a line: Potassium salt excretion in conscious rat at the dose of 1.0 mg/kg expressed as urinary excretion in treated rats/urinary excretion in control rats. The data set is classed as ADME, organism-based, Urine. On the set-up: dose 1 mg/kg. Conditions: in vivo. The essentials: as §1
The subject of data set [11] is Rattus norvegicus. As to the kind of experiment: Compound was tested for urinary volume excretion in conscious rat at the dose of 0.3 mg/kg expressed as urinary excretion in treated rats/urinary excretion in control rats. It counts as ADME, organism-based, Urine. On the set-up: dose 0.3 mg/kg. Conditions: in vivo. Summed up: as §1
The nature of data set [12]: Potassium salt excretion in conscious rat at the dose of 100 mg/kg expressed as urinary excretion in treated rats/urinary excretion in control rats. The data set is classed as ADME, organism-based, Urine. Conditions: in vivo. On the set-up: dose 100 mg/kg. The essentials:
as §1

Data set [13] relates to Rattus norvegicus. As to the kind of experiment: Inhibition of RPAR administered perorally at 50 mg/kg dose. It counts as functional. Conditions: route oral. Summed up:
(§3)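 Male Wistar rats (180-200 g), 5-10/group, dosed orally (water with Tween-80 suspension) 1 h before iv sensitization with 1 mg bovine serum albumin; 24-h fasted. 60 min later subplantar challenge with 200 µg anti-BSA in left hindpaw. Paw swelling by mercury displacement plethysmography at 2 h post-challenge.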

The nature of data set [14]: Potassium salt excretion in conscious rat at the dose of 30 mg/kg expressed as urinary excretion in treated rats/urinary excretion in control rats. Conditions: in vivo. The data set is classed as ADME, organism-based, Urine. Further details: dose 30 mg/kg. The essentials: as §1
Data set [15] can be described thus: Potassium salt excretion in conscious rat at the dose of 10 mg/kg expressed as urinary excretion in treated rats/urinary excretion in control rats. Conditions: in vivo. The data set is classed as ADME, organism-based, Urine. Further details: dose 10 mg/kg. The essentials: as §1
A short description of data set [16]: Sodium salt excretion in conscious rat at the dose of 10 mg/kg expressed as urinary excretion in treated rats/urinary excretion in control rats. Conditions: in vivo. The data set is classed as ADME, organism-based, Urine. On the set-up: dose 10 mg/kg. Summed up: as §1
For data set [17], the system named is Rattus norvegicus. The data set can be described thus: Compound was tested for urinary volume excretion in conscious rat at the dose of 100 mg/kg expressed as urinary excretion in treated rats/urinary excretion in control rats. Conditions: in vivo. On the set-up: dose 100 mg/kg. The data set is classed as ADME, organism-based, Urine. Summed up:
as §1

Data set [18] relates to Rattus norvegicus. The data set can be described thus: Compound was tested for urinary volume excretion in conscious rat at the dose of 3.0 mg/kg expressed as urinary excretion in treated rats/urinary excretion in control rats. Conditions: in vivo. On the set-up: dose 3 mg/kg. The data set is classed as ADME, organism-based, Urine. Summed up:
as §1

Data set [19] in a line: Sodium salt excretion in conscious rat at the dose of 0.3 mg/kg expressed as urinary excretion in treated rats/urinary excretion in control rats. It counts as ADME, organism-based, Urine. On the set-up: dose 0.3 mg/kg. Conditions: in vivo. Summed up:
as §1

The subject of data set [20] is Rattus norvegicus. As to the kind of experiment: Compound was tested for urinary volume excretion in conscious rat at the dose of 30 mg/kg expressed as urinary excretion in treated rats/urinary excretion in control rats. It counts as ADME, organism-based, Urine. Further details: dose 30 mg/kg. Conditions: in vivo. Summed up:
as §1

The species entered for data set [21] is Rattus norvegicus. The data set can be described thus: Diuretic activity in rats. It counts as functional, Urine. Summed up:
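Male rats (~160 g) fasted 24 h, water withheld 1.5 h, both withheld during test. Gavage 25 mL/kg 0.9% saline with 0.5% carboxymethylcellulose containing compound at 40 mg/kg; urine collected 5 h in metabolism cages. Two-stage test, T/C urine volume per stage; active if product of stage T/Cs ≥3.34.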

The test system of data set [22] is Rattus norvegicus. The data set can be described thus: Inhibition of RPAR administered perorally at 100 mg/kg dose. The data set is classed as functional. Conditions: route oral. The essentials:
as §3

Data set [23] relates to Rattus norvegicus. The data set can be described thus: Blood pressure change in rats after oral administration of 50 mg/kg dose after 4 hours. The data set is classed as functional. Summed up:
as §2

Data set [24] has as its system Rattus norvegicus. As to the kind of experiment: Inhibition of RPAR administered perorally at 25 mg/kg dose. It counts as functional. Conditions: route oral. The essentials: as §3

With `Cn1c(N)nc(-c2ccccc2)c(I)c1=O`, the Urinary volume was determined as 1.4 in the data set with Rattus norvegicus [1]; 2.2 in the data set with Rattus norvegicus [2]; 1.3 with Rattus norvegicus [11]; 2 in the data set with Rattus norvegicus [17]; 1.6 with Rattus norvegicus [18]; 2.7 in the data set with Rattus norvegicus [20]. Moreover, the MABP change in the data set with Rattus norvegicus [3] was -13 mmHg; in the data set on Rattus norvegicus [23], -6 mmHg. The “K+ excretion” value in [4] turned out to be 1.1; in data set [7], 1.2; in data set [10], 1.1; in [12], 1.6; in data set [14] it was 2.1; in [15], 1.4. Besides, the “Na+ excretion” value in data set [5] is reported as 2.4; in data set [6], 2.7; in [8], 1.6; in data set [9], 1.2; in [16], 1.9; in [19] it was 1.1. Moreover, the inhibition in vivo at 50 mg/kg in the data set on Rattus norvegicus [13] came out at 30%. In the data set filed under Rattus norvegicus [21], this compound showed a Diuretic activity of 4.46. In the data set with Rattus norvegicus [22], testing at 100 mg/kg gave an inhibition in vivo of 79%. The compound also had an inhibition in vivo at 25 mg/kg in the data set with Rattus norvegicus [24] of 18%.

Consider `Oc1nc(O)c(I)c(-c2ccccc2)n1`, for which the values for the MABP change in the data set with Rattus norvegicus [3] and in the data set on Rattus norvegicus [23] were 11 mmHg and 7 mmHg, respectively. In the data set with Rattus norvegicus [13], this compound displayed an inhibition in vivo at 50 mg/kg of 41%. In addition, the Diuretic activity in the data set listed under Rattus norvegicus [21] amounted to 5.43. In the data set with Rattus norvegicus [22], this compound yielded an inhibition in vivo at 100 mg/kg of 48%.

`Cn1c(-c2ccccc2)c(Br)c(=O)n(C)c1=O` registered an inhibition in vivo at 50 mg/kg with Rattus norvegicus [13] of 36%. In the data set on Rattus norvegicus [22], the inhibition in vivo at 100 mg/kg worked out at 59%.

Consider `Cn1c(=O)cc(-c2ccccc2)[nH]c1=O`, for which the MABP change came to 6 mmHg with Rattus norvegicus [3] and 0 mmHg in the data set with Rattus norvegicus [23].

For `N=C(N)NCCN1CCCCCCC1` [GUANETHIDINE], the MABP change in the data set on Rattus norvegicus [3] is listed as 9 mmHg; in the data set on Rattus norvegicus [23], -16 mmHg.

In the case of `Cn1c(-c2ccccc2)cc(=O)[nH]c1=O`, the MABP change in the data set with Rattus norvegicus [3] is reported as 6 mmHg; in the data set with Rattus norvegicus [23], 4 mmHg. In the data set on Rattus norvegicus [13], this compound came in with an inhibition in vivo at 50 mg/kg of 47%. Further, in the data set on Rattus norvegicus [22], the inhibition in vivo at 100 mg/kg was 79%. In the data set with Rattus norvegicus [24], this compound displayed an inhibition in vivo at 25 mg/kg of 27%.

In the case of `CN(C)c1nc(O)c(Br)c(-c2ccccc2)n1`, the values for the MABP change in the data set with Rattus norvegicus [3] and with Rattus norvegicus [23] were 2 mmHg and 1 mmHg, respectively.

On to `N=C(N)Nc1nc(O)c(I)c(-c2ccccc2)n1`, for which the MABP change with Rattus norvegicus [3] is 3 mmHg; in the data set with Rattus norvegicus [23], -2 mmHg.

Take `Cn1c(-c2ccccc2)c(Br)c(=O)[nH]c1=O`: the MABP change in the data set on Rattus norvegicus [3] and in the data set with Rattus norvegicus [23] was 1 mmHg each time. Moreover, the inhibition in vivo at 50 mg/kg in the data set on Rattus norvegicus [13] was 43%. In the data set on Rattus norvegicus [22], the inhibition in vivo at 100 mg/kg was 57%. For the same compound, 25 mg/kg produced 22% inhibition in vivo with Rattus norvegicus [24].

Consider `Cn1c(=O)[nH]c(-c2ccccc2)c(I)c1=O`, for which the MABP change is reported as 4 mmHg in the data set on Rattus norvegicus [3] and 1 mmHg with Rattus norvegicus [23].

In the case of `NS(=O)(=O)c1cc(C(=O)O)c(NCc2ccco2)cc1Cl` [FUROSEMIDE], the Urinary volume came out at 1.2 in the data set on Rattus norvegicus [1]; 2.2 in the data set on Rattus norvegicus [2]; 1.1 in the data set with Rattus norvegicus [11]; 7.2 in the data set on Rattus norvegicus [17]; 1.3 in the data set with Rattus norvegicus [18]; 4.7 in the data set on Rattus norvegicus [20]. Moreover, the MABP change is -3 mmHg in the data set with Rattus norvegicus [3] and 1 mmHg with Rattus norvegicus [23]. Besides, the “K+ excretion” value came to 1 in data set [4]; 1.3 in data set [7]; 1 in [10]; 3.2 in data set [12]; 2.2 in data set [14]; 1.6 in data set [15]. Also, the “Na+ excretion” value in data set [5] was determined as 3.1; in data set [6] it was 4.5; in [8], 1.1; in data set [9] it was 1.1; in data set [16], 1.5; in data set [19], 1.1. Also, the Diuretic activity in the data set listed under Rattus norvegicus [21] was 31.25.

Turning to `Cn1c(-c2ccccc2)c(Cl)c(=O)[nH]c1=O`, the Urinary volume in the data set with Rattus norvegicus [1] turned out to be 0.9; with Rattus norvegicus [2], 1.1; with Rattus norvegicus [11], 0.9; in the data set on Rattus norvegicus [17], 1.6; in the data set with Rattus norvegicus [18], 0.8; with Rattus norvegicus [20], 1.6. The MABP change with Rattus norvegicus [3] and in the data set on Rattus norvegicus [23] was 2 mmHg each time. Further, the “K+ excretion” value is 0.9 in data set [4]; 1.1 in data set [7]; 1.2 in data set [10]; 1.9 in data set [12]; 1.7 in [14]; 1.3 in data set [15]. For the same compound, the “Na+ excretion” value was 1.6 in data set [5]; 1.6 in [6]; 0.9 in data set [8]; 1.1 in data set [9]; 1.1 in [16]; 1.1 in data set [19]. The compound further came in with a Diuretic activity in the data set filed under Rattus norvegicus [21] of 3.49.
